Measurements published in ChEMBL document CHEMBL1795242, “Peptidomimetic inhibitors of bacterial peptide deformylase” (Bioorg Med Chem Lett, 2011).
Values after ≈ are worked out from the molar mass of the structure shown.

Assays:
Streptococcus pneumoniae = experiment: Antibacterial activity against Streptococcus pneumoniae; assay type: functional
Summary of the method: (§1)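 MIC against respiratory-tract-infection pathogens: Gram-positive S. pneumoniae and Gram-negative H. influenzae and M. catarrhalis. Where more than one strain was tested, the MIC is given as a range across strains. The minimum number of strains was 3 for H. influenzae and 1 for M. catarrhalis.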

Peptide deformylase = target: T1, Peptide deformylase (Escherichia coli, UniProt Q9JN24); experiment: Inhibition of Escherichia coli nickel containing peptide deformylase
T1 sequence (Q9JN24 whole entry): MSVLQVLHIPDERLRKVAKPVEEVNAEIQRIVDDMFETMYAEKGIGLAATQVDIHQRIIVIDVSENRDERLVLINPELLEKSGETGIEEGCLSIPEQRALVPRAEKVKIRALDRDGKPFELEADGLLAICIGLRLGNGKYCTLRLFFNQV

Haemophilus influenzae = experiment: Antibacterial activity against Haemophilus influenzae; assay type: functional; summary of the method: as §1
Moraxella catarrhalis = experiment: Antibacterial activity against Moraxella catarrhalis; assay type: functional; summary of the method: as §1
[1] = target: T2, Peptide deformylase (Escherichia coli) (UniProt Q9JN24); experiment: Inhibition of Escherichia coli nickel containing peptide deformylase at 1 uM
T2 sequence (whole entry): T1 sequence (Q9JN24 whole entry)

| inhibition [1] | SMILES | MIC (Streptococcus pneumoniae) | IC50 (Peptide deformylase) | MIC (Haemophilus influenzae) | MIC (Moraxella catarrhalis) |
| --- | --- | --- | --- | --- | --- |
| – | COc1ccc(C(=O)N2CCCN2C(=O)[C@H](CC2CCCC2)CN(O)C=O)cc1 | 4 µg/mL (≈ 9.91 µM) | 50 nM | 16 µg/mL (≈ 39.7 µM) | – |
| – | O=CN(O)C[C@@H](CC1CCCC1)C(=O)N1CCCCN1C(=O)Nc1ccc(C(F)(F)F)cc1 | – | 9 nM | 0.25 µg/mL (≈ 0.531 µM) | – |
| – | O=CN(O)C[C@@H](CC1CCCC1)C(=O)N1CCCCN1C(=O)c1ccoc1 | 0.5 µg/mL (≈ 1.32 µM) | 6 nM | 0.125 µg/mL (≈ 0.331 µM) | < 0.03 µg/mL |
| 40% | O=CN(O)C[C@@H](CC1CCCC1)C(=O)N1CCCCN1C(=O)c1cccnc1 | – | – | – | – |
| – | O=CN(O)C[C@@H](CC1CCCC1)C(=O)N1CCCN1C(=O)Cc1ccccc1 | 4 µg/mL (≈ 10.3 µM) | 30 nM | 2 µg/mL (≈ 5.16 µM) | – |
| – | O=C(C[C@@H](CC1CCCC1)C(=O)N1CCCCN1C(=O)c1ccco1)NO | 2 µg/mL (≈ 5.3 µM) | 8 nM | 0.06 µg/mL (≈ 0.159 µM) | 0.06 µg/mL (≈ 0.159 µM) |
| – | COc1cccc(NC(=O)N2CCCN2C(=O)[C@H](CC2CCCC2)CN(O)C=O)c1 | 4 µg/mL (≈ 9.56 µM) | 10 nM | < 0.125 µg/mL | – |
| – | O=CN(O)C[C@@H](CC1CCCC1)C(=O)N1CCCN1C(=O)c1ccco1 | 4 µg/mL (≈ 11 µM) | 30 nM | < 0.125 µg/mL | < 0.125 µg/mL |
| – | O=CN(O)C[C@@H](CC1CCCC1)C(=O)N1CCCN1C(=O)c1ccc(F)cc1 | – | 20 nM | 4 µg/mL (≈ 10.2 µM) | – |
| – | O=CN(O)C[C@@H](CC1CCCC1)C(=O)N1CCCCN1C(=O)c1ccccc1 | 0.5 µg/mL (≈ 1.29 µM) | 500 nM | 1 µg/mL (≈ 2.58 µM) | – |
| – | O=CN(O)C[C@@H](CC1CCCC1)C(=O)N1CCCN1C(=O)c1cccnc1 | – | 300 nM | 2 µg/mL (≈ 5.34 µM) | – |
| – | COCC(=O)N1CCCCN1C(=O)[C@H](CC1CCCC1)CN(O)C=O | 1 µg/mL (≈ 2.81 µM) | 200 nM | 0.25 µg/mL (≈ 0.703 µM) | – |
| – | COc1ccccc1NC(=O)N1CCCCN1C(=O)[C@H](CC1CCCC1)CN(O)C=O | 4 µg/mL (≈ 9.25 µM) | 10 nM | 0.5 µg/mL (≈ 1.16 µM) | – |
| – | COCC(=O)N1CCCN1C(=O)[C@H](CC1CCCC1)CN(O)C=O | – | 60 nM | 1 µg/mL (≈ 2.93 µM) | – |
| – | O=CN(O)C[C@@H](CC1CCCC1)C(=O)N1CCCCN1C(=O)C1CCCCC1 | 0.5 µg/mL (≈ 1.27 µM) | 200 nM | 4 µg/mL (≈ 10.2 µM) | – |
| – | O=CN(O)C[C@@H](CC1CCCC1)C(=O)N1CCCCN1C(=O)c1ccc(F)cc1 | 0.5 µg/mL (≈ 1.23 µM) | 60 nM | 0.5 µg/mL (≈ 1.23 µM) | – |
| – | O=C(C[C@@H](CC1CCCC1)C(=O)N1CCCCN1C(=O)Nc1ccccc1)NO | 4 µg/mL (≈ 9.94 µM) | 20 nM | 1 µg/mL (≈ 2.48 µM) | – |

| inhibition [1] | SMILES | MIC (Streptococcus pneumoniae) | IC50 (Peptide deformylase) | MIC (Haemophilus influenzae) | MIC (Moraxella catarrhalis) |
| --- | --- | --- | --- | --- | --- |
| – | CC(C)(C)OC(=O)N1CCCCN1C(=O)[C@H](CC1CCCC1)CN(O)C=O | 4 µg/mL (≈ 10.4 µM) | 9 nM | 1 µg/mL (≈ 2.61 µM) | – |
| – | O=CN(O)C[C@@H](CC1CCCC1)C(=O)N1CCCN1C(=O)C1CCCCC1 | – | 40 nM | 4 µg/mL (≈ 10.5 µM) | – |
| – | O=CN(O)C[C@@H](CC1CCCC1)C(=O)N1CCCN1C(=O)Nc1ccc(F)cc1 | 8 µg/mL (≈ 19.7 µM) | 10 nM | < 0.125 µg/mL | – |
| – | CC(C)(C)OC(=O)N1CCCN1C(=O)[C@H](CC1CCCC1)CN(O)C=O | 8 µg/mL (≈ 21.7 µM) | 30 nM | 0.5 µg/mL (≈ 1.35 µM) | < 0.125 µg/mL |
| – | COc1ccc(C(=O)N2CCCCN2C(=O)[C@H](CC2CCCC2)CN(O)C=O)cc1 | 0.5 µg/mL (≈ 1.2 µM) | 100 nM | 1 µg/mL (≈ 2.4 µM) | – |
| – | O=CN(O)C[C@@H](CC1CCCC1)C(=O)N1CCCN1C(=O)c1ccccc1 | – | 70 nM | 2 µg/mL (≈ 5.36 µM) | – |
| – | O=CN(O)C[C@@H](CC1CCCC1)C(=O)N1CCCN1C(=O)Nc1ccc(C(F)(F)F)cc1 | 2 µg/mL (≈ 4.38 µM) | 30 nM | 2 µg/mL (≈ 4.38 µM) | 0.06 µg/mL (≈ 0.131 µM) |
| – | O=CN(O)C[C@@H](CC1CCCC1)C(=O)N1CCCCN1C(=O)Nc1ccccc1 | 2 µg/mL (≈ 4.97 µM) | 20 nM | < 0.125 µg/mL | – |
| – | O=CN(O)C[C@@H](CC1CCCC1)C(=O)N1CCCCN1C(=O)c1ccncc1 | 2 µg/mL (≈ 5.15 µM) | 300 nM | 2 µg/mL (≈ 5.15 µM) | – |
| – | O=CN(O)C[C@@H](CC1CCCC1)C(=O)N1CCCN1C(=O)Nc1ccccc1 | 4 µg/mL (≈ 10.3 µM) | 10 nM | < 0.125 µg/mL | – |
| – | COc1ccccc1NC(=O)N1CCCN1C(=O)[C@H](CC1CCCC1)CN(O)C=O | 8 µg/mL (≈ 19.1 µM) | 7 nM | 1 µg/mL (≈ 2.39 µM) | 0.25 µg/mL (≈ 0.597 µM) |
| – | O=CN(O)C[C@@H](CC1CCCC1)C(=O)N1CCCCN1C(=O)Nc1ccc(F)cc1 | 4 µg/mL (≈ 9.51 µM) | 10 nM | < 0.125 µg/mL | – |
| – | O=CN(O)C[C@@H](CC1CCCC1)C(=O)N1CCCN1C(=O)c1ccoc1 | – | 10 nM | 1 µg/mL (≈ 2.75 µM) | – |
| – | O=CN(O)C[C@@H](CC1CCCC1)C(=O)N1CCCCN1C(=O)Cc1ccccc1 | 0.5 µg/mL (≈ 1.25 µM) | 60 nM | 0.25 µg/mL (≈ 0.623 µM) | – |
| – | O=CN(O)C[C@@H](CC1CCCC1)C(=O)N1CCCN1C(=O)c1ccncc1 | 16 µg/mL (≈ 42.7 µM) | 60 nM | 2 µg/mL (≈ 5.34 µM) | – |
| – | COc1cccc(NC(=O)N2CCCCN2C(=O)[C@H](CC2CCCC2)CN(O)C=O)c1 | 2 µg/mL (≈ 4.62 µM) | 20 nM | < 0.125 µg/mL | – |
| – | O=CN(O)C[C@@H](CC1CCCC1)C(=O)N1CCCCN1C(=O)c1ccco1 | 0.5 µg/mL (≈ 1.32 µM) | 5 nM | < 0.125 µg/mL | < 0.125 µg/mL |
